ChEMBL document CHEMBL4699630, “Discovery of novel pyrazolo[3,4-b]pyridine scaffold-based derivatives as potential PIM-1 kinase inhibitors in breast cancer MCF-7 cells” (Bioorg Med Chem, 2020)

Tests used:
[1] = test system: MCF7; experiment: Cytotoxicity against ERalpha-dependent human MCF7 cells assessed as reduction in cell viability incubated for 48 hrs by MTT assay; type: functional, cell-based; conditions: MCF7, 48 h
Outline: (§1)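 Cells grown by standard culture protocols, then exposed for 48 h to serial concentrations (0.1, 1, 10, 100, 1000; unit not given) of each compound. Survival read by absorbance at 570 nm and expressed as % viability = A sample/A control ×100. IC50 fitted from concentration versus % survival; mean ± SEM of three independent values.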

[2] = test system: MDA-MB-231; experiment: Cytotoxicity against Non-ERalpha-dependent human MDA-MB-231 cells assessed as reduction in cell viability incubated for 48 hrs by MTT assay; type: functional, cell-based; conditions: MDA-MB-231, 48 h; outline: as §1
[3] = test system: MCF-10A; experiment: Cytotoxicity against human MCF-10A cells assessed as reduction in cell viability incubated for 48 hrs by MTT assay; type: cell-based; outline: as §1
[4] = target: Serine/threonine-protein kinase pim-1 (Homo sapiens, UniProt P11309); experiment: Inhibition of recombinant human GST-tagged PIM1 by ELISA
Outline: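 PIM-1 kinase activity measured with the HTScan Pim-1 kinase assay kit, following the kit instructions. Compounds dissolved in DMSO and tested at four serial concentrations; IC50 derived from these.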

[5] = test system: MCF7; experiment: Induction of apoptosis in human MCF7 cells assessed as early apoptotic cells at 5.61 uM incubated for 48 hrs by Annexin V-FITC/propidium iodide staining based flow cytometric analysis (reference value: 0.43 %); type: functional
[6] = test system: MCF7; experiment: Induction of apoptosis in human MCF7 cells assessed as late apoptotic cells at 5.61 uM incubated for 48 hrs by Annexin V-FITC/propidium iodide staining based flow cytometric analysis (reference value: 0.16 %); type: functional
[7] = test system: MCF7; experiment: Induction of apoptosis in human MCF7 cells assessed as necrotic cells at 5.61 uM incubated for 48 hrs by Annexin V-FITC/propidium iodide staining based flow cytometric analysis (reference value: 1.05 %); type: functional
[8] = test system: MCF7; experiment: Induction of cell cycle arrest in human MCF7 cells assessed as accumulation of cells at preG1 phase at 5.61 uM incubated for 48 hrs by propidium iodide staining based flow cytometric analysis (reference value: 1.64 %); type: functional
[9] = test system: MCF7; experiment: Induction of cell cycle arrest in human MCF7 cells assessed as accumulation of cells at G0/G1 phase at 5.61 uM incubated for 48 hrs by propidium iodide staining based flow cytometric analysis (reference value: 43.92 %); type: functional
[10] = test system: MCF7; experiment: Induction of cell cycle arrest in human MCF7 cells assessed as accumulation of cells at G2/M phase at 5.61 uM incubated for 48 hrs by propidium iodide staining based flow cytometric analysis (reference value: 12.26 %); type: functional
[11] = Upregulation of P53 gene expression in human MCF7 cells at 5.61 uM incubated for 48 hrs by RT-PCR analysis relative to control; type: functional
[12] = Upregulation of MDM2 gene expression in human MCF7 cells at 5.61 uM incubated for 48 hrs by RT-PCR analysis relative to control; type: functional
[13] = Upregulation of PUMA gene expression in human MCF7 cells at 5.61 uM incubated for 48 hrs by RT-PCR analysis relative to control; type: functional
[14] = test system: MCF7; experiment: Induction of apoptosis in human MCF7 cells assessed as fold increase in caspase-3 gene expression at 5.61 uM incubated for 48 hrs by RT-PCR analysis relative to control; type: functional
[15] = test system: MCF7; experiment: Induction of apoptosis in human MCF7 cells assessed as fold increase in caspase-9 gene expression at 5.61 uM incubated for 48 hrs by RT-PCR analysis relative to control; type: functional
[16] = test system: MCF7; experiment: Induction of apoptosis in human MCF7 cells assessed as fold decrease in BCL2 gene expression at 5.61 uM incubated for 48 hrs by RT-PCR analysis relative to control; type: functional
[17] = Downregulation of PIM1 gene expression in human MCF7 cells at 5.61 uM incubated for 48 hrs by RT-PCR analysis relative to control; type: functional
[18] = test system: MCF7; experiment: Induction of apoptosis in human MCF7 cells assessed as increase in total apoptotic cells at 5.61 uM incubated for 48 hrs by Annexin V-FITC/propidium iodide staining based flow cytometric analysis relative to control; type: functional
[19] = test system: MCF7; experiment: Induction of apoptosis in human MCF7 cells assessed as increase in necrotic cells at 5.61 uM incubated for 48 hrs by Annexin V-FITC/propidium iodide staining based flow cytometric analysis relative to control; type: functional

Sequence of Serine/threonine-protein kinase pim-1 (P11309 whole entry): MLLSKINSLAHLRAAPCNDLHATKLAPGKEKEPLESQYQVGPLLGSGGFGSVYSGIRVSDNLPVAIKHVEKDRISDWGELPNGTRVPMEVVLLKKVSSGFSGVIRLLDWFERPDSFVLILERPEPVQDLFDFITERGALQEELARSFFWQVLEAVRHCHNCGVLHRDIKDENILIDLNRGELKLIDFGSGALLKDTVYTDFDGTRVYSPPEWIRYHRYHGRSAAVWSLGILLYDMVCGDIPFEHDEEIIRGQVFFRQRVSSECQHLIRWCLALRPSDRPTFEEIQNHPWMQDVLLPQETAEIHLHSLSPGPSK

SMILES	IC50 [1]	IC50 [2]	IC50 [3]	IC50 [4]	other results
N#Cc1c(N)nc2nn3c4ccc5ccccc5c4nnc3c2c1-c1ccc(-c2c(C#N)c(N)nc3nn4c(nnc5ccc6ccccc6c54)c23)cc1	11.4 µM	43.7 µM			
CC(=O)c1nnc2c3c(-c4ccccc4Cl)c(C#N)c(O)nc3nn2c1C	14.8 µM	20.8 µM			
N#Cc1c(N)nc2[nH]nc(N)c2c1-c1ccc(-c2c(C#N)c(N)nc3[nH]nc(N)c23)cc1	17.9 µM	35.7 µM	43.6 µM		
N#Cc1c(-c2ccccc2Cl)c2c(nn3c4ccc(O)cc4nnc23)[nH]c1=O	10 µM	24.7 µM	≥ 50 µM	0.112 µM	
N#Cc1c(N)nc(Sc2ccccc2)c(C#N)c1-c1ccc(-c2c(C#N)c(N)nc(Sc3ccccc3)c2C#N)cc1	16.8 µM		48.7 µM		
N#Cc1nnc2c3c(-c4ccccc4Cl)c(C#N)c(O)nc3nn2c1O	27.5 µM	10.6 µM			
N#Cc1c(N)nc2[nH]nc(N)c2c1-c1ccccc1Cl	36.6 µM		20.6 µM		
N#Cc1c(-c2ccccc2Cl)c2c(N/N=C3\C=CC(=O)c4ccccc43)n[nH]c2[nH]c1=O	8.71 µM	≥ 50 µM	≥ 50 µM	0.095 µM	
N#Cc1c(N)nc2[nH]nc(N)c2c1-c1cccc(Cl)c1	≥ 50 µM				
Cn1nc(N)c2c(-c3ccccc3Cl)c(C#N)c(N)nc21			53.7 µM		
N#Cc1c(-c2ccccc2Cl)c2c(nn3c4ccc5ccccc5c4nnc23)[nH]c1=O	≥ 50 µM	9.76 µM			
N#Cc1nnc2c3c(-c4ccccc4Cl)c(C#N)c(=O)[nH]c3nn2c1N	6.98 µM	≥ 50 µM	≥ 50 µM	0.043 µM	
CCOC(=O)c1nnc2c3c(-c4ccccc4Cl)c(C#N)c(=O)[nH]c3nn2c1O	5.61 µM	38.7 µM	46.8 µM	0.026 µM	Activity [5]: 3.93%; Activity [6]: 16.29%; Activity [7]: 11.03%; Activity [8]: 31.25%; Activity [9]: 35.66%; Activity [10]: 34.58%; fold change (FC) [11]: 4.2; fold change (FC) [12]: 3.9; fold change (FC) [13]: 6.32; fold change (FC) [14]: 7.9; fold change (FC) [15]: 6.56; fold change (FC) [16]: 0.41; fold change (FC) [17]: 0.25; fold change (FC) [18]: 19.17; fold change (FC) [19]: 10.5
Cn1nc(N)c2c(-c3ccc(-c4c(C#N)c(N)nc5c4c(N)nn5C)cc3)c(C#N)c(N)nc21	≥ 50 µM		≥ 50 µM		
N#Cc1c(O)nc2nn3c4cc(O)ccc4nnc3c2c1-c1ccccc1Cl	9.12 µM	39.5 µM	≥ 50 µM	0.087 µM	
O=c1[nH]cc(F)c(=O)[nH]1 [FLUOROURACIL]	5.8 µM	15.7 µM	39.7 µM		
